Series [1] concerns the target T1, Peroxisome proliferator-activated receptor alpha (Homo sapiens) (UniProt Q07869).
T1 sequence (whole entry): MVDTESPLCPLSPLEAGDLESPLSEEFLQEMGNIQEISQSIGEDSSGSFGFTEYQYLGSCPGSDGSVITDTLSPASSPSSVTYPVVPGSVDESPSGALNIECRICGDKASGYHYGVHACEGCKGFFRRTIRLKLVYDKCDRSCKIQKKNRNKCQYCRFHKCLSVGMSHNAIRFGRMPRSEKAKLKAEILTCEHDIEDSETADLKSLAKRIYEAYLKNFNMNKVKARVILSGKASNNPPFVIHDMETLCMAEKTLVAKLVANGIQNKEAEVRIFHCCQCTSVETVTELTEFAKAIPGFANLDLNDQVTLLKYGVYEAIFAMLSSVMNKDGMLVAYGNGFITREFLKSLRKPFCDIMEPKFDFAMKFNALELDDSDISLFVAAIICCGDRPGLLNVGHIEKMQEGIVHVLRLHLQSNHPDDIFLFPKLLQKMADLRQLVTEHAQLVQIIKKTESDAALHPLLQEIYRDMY
Nature of the series: Agonist activity at human PPARalpha in human HepG2 cells co-transfected with PPRE3-TK-luc assessed as induction of transactivation activity at 10 uM by luciferase reporter gene assay relative to control. It counts as functional, cell-based. Summed up: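 HepG2 cells were transfected with pSG5 vector carrying human PPARα cDNA and co-transfected with PPRE3-TK-luc. Firefly luciferase was read and normalised to β-galactosidase activity measured in an ELISA reader. Compound was tested at 10 µM. Results are expressed as fold induction versus vehicle (1% DMSO).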
In general terms: Reporter assays use an easily measured gene product as a stand-in for the process of interest.

Series [2] has as its system Mus musculus. Briefly: Antihyperlipidemic activity in db/db mouse assessed as reduction of serum triglycerides level at 3 mg/kg, po qd for 7 days relative to control. It counts as functional. More on the design: scale not given: the % may be the effect or the level left. In short, it runs like this: (§1)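 Male db/db mice aged 6–8 weeks were dosed orally once daily for 7 days. Serum triglycerides and glucose were then measured. Results are expressed as % change versus vehicle-treated controls (n = 6).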

Series [3] is described as follows: Cmax in Wistar rat at 30 mg/kg, po. The class given is ADME, organism-based. The arrangement: dose 30 mg/kg, route oral. As to conditions: in vivo. Summed up:
(§2)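 Single oral dose of 30 mpk to fasted male Wistar rats (n = 6). Plasma concentrations were measured by LC–MS, and Tmax, Cmax, T1/2 and AUC(0–∞) were derived. Values are given as mean ± SD.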

A short description of series [4]: Half life in Wistar rat at 30 mg/kg, po. It counts as ADME, organism-based. The arrangement: dose 30 mg/kg, route oral. Particulars: in vivo. In short, it runs like this: as §2
Series [5] relates to Mus musculus. Nature of the series: Antihyperglycemic activity in db/db mouse assessed as reduction of serum glucose level at 3 mg/kg, po qd for 7 days relative to control. It counts as functional. More on the design: scale not given: the % may be the effect or the level left. In short, it runs like this: as §1
The subject of series [6] is Rattus norvegicus. Briefly: Antihyperlipidemic activity in Sprague-Dawley rat assessed as reduction of serum triglycerides level at 3 mg/kg, po qd for 14 days relative to control. More on the design: scale not given: the % may be the effect or the level left. It counts as functional. Summed up:
(§3)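 Male Sprague–Dawley rats were fed a high-cholesterol diet for 15 days, then given vehicle or compound by oral gavage once daily for 14 days. Serum TG, total cholesterol, LDL-C and HDL-C were measured. Results are expressed as % change versus vehicle (n = 9).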

Series [7] concerns Rattus norvegicus. Briefly: Antihyperlipidemic activity in Sprague-Dawley rat assessed as reduction of serum total cholesterol level at 3 mg/kg, po qd for 14 days relative to control. It counts as functional. More on the design: scale not given: the % may be the effect or the level left. Summed up: as §3
Series [8] relates to Rattus norvegicus. Nature of the series: Antihyperlipidemic activity in Sprague-Dawley rat assessed as increase of serum HDL-cholesterol level at 3 mg/kg, po qd for 14 days relative to control. It counts as functional. Summed up: as §3
A short description of series [9]: Tmax in Wistar rat at 30 mg/kg, po. The class given is ADME, organism-based. More on the design: dose 30 mg/kg, route oral. Particulars: in vivo. In short, it runs like this: as §2
For series [10], the system named is Rattus norvegicus. Briefly: Antihyperlipidemic activity in Sprague-Dawley rat assessed as reduction of serum LDL-cholesterol level at 3 mg/kg, po qd for 14 days relative to control. The class given is functional. More on the design: scale not given: the % may be the effect or the level left. Summed up: as §3
Series [11] in a line: AUC (0 to infinity) in Wistar rat at 30 mg/kg, po. It counts as ADME, organism-based. More on the design: time infinity, dose 30 mg/kg, route oral. Particulars: plasma. In short, it runs like this:
as §2

For series [12], the system named is Rattus norvegicus. Nature of the series: Antihyperlipidemic activity in Sprague-Dawley rat assessed as reduction of serum triglycerides level at 30 mg/kg, po qd for 14 days relative to control. The class given is functional. The arrangement: scale not given: the % may be the effect or the level left. Summed up:
as §3

For series [13], the system named is Rattus norvegicus. Nature of the series: Antihyperlipidemic activity in Sprague-Dawley rat assessed as increase of serum HDL-cholesterol level at 30 mg/kg, po qd for 14 days relative to control. The class given is functional. Summed up:
as §3

The test system of series [14] is Rattus norvegicus. Briefly: Antihyperlipidemic activity in Sprague-Dawley rat assessed as reduction of serum total cholesterol level at 30 mg/kg, po qd for 14 days relative to control. It counts as functional. The arrangement: scale not given: the % may be the effect or the level left. In short, it runs like this:
as §3

Series [15] has as its system Mus musculus. Nature of the series: Antihyperlipidemic activity in db/db mouse assessed as reduction of serum triglycerides level at 30 mg/kg, po qd for 7 days relative to control. The arrangement: scale not given: the % may be the effect or the level left. It counts as functional. Summed up:
as §1

The subject of series [16] is Mus musculus. Briefly: Antihyperglycemic activity in db/db mouse assessed as reduction of serum glucose level at 30 mg/kg, po qd for 7 days relative to control. The class given is functional. More on the design: scale not given: the % may be the effect or the level left. Summed up:
as §1

Series [17] deals with Rattus norvegicus. Briefly: Antihyperlipidemic activity in Sprague-Dawley rat assessed as reduction of serum LDL-cholesterol level at 30 mg/kg, po qd for 14 days relative to control. The class given is functional. The arrangement: scale not given: the % may be the effect or the level left. In short, it runs like this: as §3

The source made the active and inactive calls. The calls are words filed in the database; no cut-off is given here.

Take `C/C(=N\OCCOc1ccc(C[C@H]2CO[C@@](C)(C(=O)O)OC2)cc1)c1ccccc1`: the fold change (FC) in series [1] came to 10.8.
Turning to `C/C(=N\OCCOc1ccc(C[C@H]2CO[C@@](C)(C(=O)O)OC2)cc1)c1ccc(C)cc1`, the fold change (FC) in series [1] came out at 10.8.
Still for that read-out and setting: the same measure for `COc1ccc(/C(C)=N/OCCOc2ccc(C[C@H]3CO[C@@](C)(C(=O)O)OC3)cc2)cc1OC`: 3.61.
As to `COc1ccc(/C(C)=N/OCCOc2ccc(C[C@H]3CO[C@@](C)(C(=O)O)OC3)cc2)cc1`, the Activity in the series on Mus musculus [2] is listed as -53%; with Mus musculus [5] it was -45%; with Rattus norvegicus [6], -54%; with Rattus norvegicus [7] it was -56%; with Rattus norvegicus [8], 68%; in the series on Rattus norvegicus [10], -68%. This molecule returned a Cmax in series [3] of 120 ng/mL. In addition, the fold change (FC) in series [1] worked out at 15. The half-life in series [4] is 14 h. Further, the Tmax in series [9] was determined as 0.61 h. In series [11], the AUC(0-inf) stood at 1420 ng·h/mL.
Take `CN(CCOc1ccc(CC2SC(=O)NC2=O)cc1)c1ccccn1` (configuration not stated): the “fold change (FC)” value in [1] is “inactive”.
The same measure, in the same setting: then `C/C(=N\OCCOc1ccc(C[C@H]2CO[C@@](C)(C(=O)O)OC2)cc1)c1ccc2ccccc2c1`, with 1.76; and `C/C(=N\OCCOc1ccc(C[C@H]2CO[C@@](C)(C(=O)O)OC2)cc1)c1ccc2c(c1)CCCC2`, with 1.63.
With `C/C(=N\OCCOc1ccc(C[C@H]2CO[C@@](C)(C(=O)O)OC2)cc1)c1ccc(C(F)(F)F)cc1`, in series [1], the fold change (FC) turned out to be 5.79.
On the same count and under the same terms, then `Cc1ccc(-c2nc(COc3ccc(C[C@H]4CO[C@@](C)(C(=O)O)OC4)cc3)c(C)o2)cc1`, with 14.7.
On the same count and under the same terms, then `C/C(=N\OCCOc1ccc(C[C@H]2CO[C@@](C)(C(=O)O)OC2)cc1)c1ccc(S(C)(=O)=O)cc1`, with 1.37.
Turning to `Cc1ccc(-c2nc(CCCC[C@H]3CO[C@@](C)(C(=O)O)OC3)c(C)o2)cc1`, the Activity is -51% with Rattus norvegicus [12]; 62% in the series on Rattus norvegicus [13]; -49% with Rattus norvegicus [14]; -54% in the series on Mus musculus [15]; -43% in the series with Mus musculus [16]; -58% in the series on Rattus norvegicus [17]. Moreover, the fold change (FC) in series [1] stood at 12.7. In [4], this molecule had a half-life of 1.99 h. Moreover, the Tmax in series [9] came out at 0.65 h.
Take `C/C(=N\OCCOc1ccc(C[C@H]2CO[C@@](C)(C(=O)O)OC2)cc1)c1cccnc1`: the fold change (FC) in series [1] worked out at 2.36.
The same measure, in the same setting: the same measure for `C/C(=N\OCCOc1ccc(C[C@H]2CO[C@@](C)(C(=O)O)OC2)cc1)c1ccc(OC(F)(F)F)cc1`: 3.48.
For the molecule `C/C(=N\OCCOc1ccc(C[C@H]2CO[C@@](C)(C(=O)O)OC2)cc1)c1ccc(F)cc1`, the fold change (FC) in [1] was determined as 10.5.

As a reminder, the Cmax is the highest concentration seen after dosing. The half-life is how long it takes for the measured level to halve. A word on the Tmax: it is the time from dosing to the highest level. The AUC(0-inf) is total exposure, with the tail of the curve extrapolated.

The values are drawn from ChEMBL document CHEMBL1641494, “Modulation of PPAR subtype selectivity. Part 2: Transforming PPARα/γ dual agonist into α selective PPAR agonist through bioisosteric modification” (Bioorg Med Chem Lett, 2011).
